STEP block: STEP phosphatase inhibitors, primary screen, biochemical, fluorescence intensity, uHTS; AID 588621, 2011; inhibition, % at 20 µM; actives 0.25% (n = 360,000); Tyrosine-protein phosphatase non-receptor type 5 (Homo sapiens), P54829; recombinant STEP, OMFP fluorogenic substrate;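 active = inhibition at 20 µM, scaled per plate between control wells, above about 37%, limit read from the data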;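 also: 0% = DMSO with enzyme and substrate and 100% = substrate only without enzyme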
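System: STEP (striatal-enriched tyrosine phosphatase) enzyme, cell-free; medium: Bis-Tris pH 6.0 buffer with DTT, detergent; dosing: 20 µM, 1% DMSO; times: reaction 20 min, ambient temperature; detection: fluorescence, 480/540 nm; read-out basis: normalized % inhibition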
DNMT1 inh: human DNMT1 methyltransferase inhibitors, primary screen, biochemical, molecular beacon, fluorescence, HinP1I cleavage, uHTS | inhibition (reported as % activation of signal), % at 10 µM | actives 0.83% (n = 360,000); in the data active = inhibition above about 50%
LMPTP block: LMPTP phosphatase inhibitors, primary screen, biochemical, fluorescence intensity, uHTS; Low molecular weight phosphotyrosine protein phosphatase (Homo sapiens), P24666; recombinant LMPTP-A, OMFP fluorogenic substrate; inhibition, % at 20 µM; actives 0.22% (n = 360,000); AID 651560, 2012;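 active = compounds that cut the enzyme signal by at least half of the control window in the single-dose screen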;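 also: plate controls were DMSO wells with enzyme plus substrate for no effect and substrate without enzyme for full effect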
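Assay system: LMPTP-A enzyme. Input: 0.625 nM LMPTP-A final. Probe or stimulus: 400 µM OMFP. Compound dosing: single 20 µM dose. Schedule: 50 min dark incubation at room temperature. Detection: fluorescence intensity of OMFP turnover product. Read-out: percent inhibition versus substrate-only and uninhibited controls. Benchmarks: no-enzyme low control, uninhibited high control.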
Scp1 inh: Scp-1 phosphatase inhibitors, primary screen, biochemical, colorimetric, uHTS. Recombinant Scp1, phosphopeptide, malachite green phosphate absorbance. actives 0.88% (n = 340,000). Carboxy-terminal domain RNA polymerase II polypeptide A small phosphatase 1 (Homo …. inhibition, % at 20 µM;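 active = inhibition above about 50% at 20 µM, limit read from the data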;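 also: plate controls were DMSO wells with enzyme for no effect and wells lacking enzyme for full effect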
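System: truncated SCP-1 phosphatase (76-261aa); medium: Tris acetate buffer pH 5.5 with MgCl2 and Tween-20; incubation: 45 min room-temperature reaction, 5 min colour, 30 min stabiliser; compound: single 20 µM dose, 1% DMSO; reagent: Phosphorylated 17-residue peptide substrate; read-out: % inhibition at 20 µM; technique: colorimetric free-phosphate detection, absorbance 630 nm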
SUMO1 PPI mod: modulators of SUMO1 protein-protein interactions, primary screen, biochemical, uHTS; actives 0.33% (n = 360,000); inhibition, % at 20 µM; SUMO1 binding to a labelled peptide, TR-FRET, 1 h; Small ubiquitin-related modifier 1 (Homo sapiens), P63165; in the data active = inhibition above about 37%
DNMT1 confirm: DNMT1 methyltransferase inhibitor retest, confirmation, biochemical, molecular beacon, fluorescence, single concentration. shares compounds with DNMT1 inh. inhibition, % at 10 µM. DNMT1 molecular beacon HinP1I cleavage. actives 8% (n = 2,300);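 active = average inhibition of at least 30% in the single-concentration confirmation test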
DNMT1 interf: shows spectral interference in the DNMT1 beacon assay | AID 602387 | shares compounds with DNMT1 inh | actives 1% (n = 2,300) | activation (fluorescence interference), % at 10 µM | DNMT1 molecular beacon spectral interference counterscreen, fluorescence 485/520;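 active = activation of at least 30% at 10 µM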;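 also: DNMT1 catalytic domain with a HinP1I cleavage step and a FAM/dabcyl DNA beacon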
Active calls of the source: *; . = no result shown; + = active, no number. In the library only some 1.7% were active in any assay of this set; here they are far more common.

SMILES | STEP block | DNMT1 inh | LMPTP block | Scp1 inh | SUMO1 PPI mod | DNMT1 confirm | DNMT1 interf
O=S(=O)(c1ccc(NC(=S)N2CCCCC2CO)cc1)N1CCOCC1 (stereo not drawn) | -1 | 60* | -1 | . | 0 | -1 | -4
COc1cc2c(C#N)c(N3CCCC3)nc(N)c2c(N)n1 | 18 | 99* | 29 | 0 | 56* | 3 | 4
Cc1nn(Cc2ccccc2Cl)c(C)c1NC(=O)c1noc2c1CCCCC2 | -3 | -2 | -1 | -8 | 0 | . | .
C[C@@H]1CN([C@@H](C)CO)C(=O)c2cccc(NS(=O)(=O)c3cccs3)c2O[C@H]1CN(C)Cc1ccc(C(F)(F)F)cc1 | 5 | -9 | -2 | -2 | 0 | . | .
COc1ccc2c(c1)c1c(c(=O)n(-c3ccc(C)cc3)c(=O)n1CC(=O)NCC1CCCO1)n2C (stereo not drawn) | -1 | 98* | 0 | . | -17 | 2 | 2
O=C(N/N=C/c1cc(Br)c(Br)o1)c1cccnc1 | 2 | 62* | 2 | 21 | 3 | 3 | 0
NC(=O)c1sc2nc3c(c(-c4ccco4)c2c1N)CCC3 | 5 | 75* | 2 | 0 | 13 | 12 | 12
Cc1ccc(S(=O)(=O)Cc2ccc(C(=O)N3CCCCCC3)o2)cc1 | 5 | 7 | -1 | 18 | 6 | . | .
CC1CCCCC1NC(=O)CCCCn1c(=O)[nH]c2ccsc2c1=O (stereo not drawn) | -4 | 1 | 2 | -8 | -5 | . | .
CCOC(=O)C1CCCN(C(=O)c2cc3c(=O)n4ccccc4nc3s2)C1 (stereo not drawn) | -1 | 87* | 1 | 2 | -34 | 2 | 4
CCCn1c(=O)[nH]c(=O)c2c1nc(-c1ccc(OC)c(Br)c1)n2CCOC | 12 | 1 | -1 | -5 | 1 | . | .
Cn1c(SSc2ccc(-c3cccnc3)n2C)ccc1-c1cccnc1 | 4 | -6 | -2 | -10 | -1 | . | .
N#CC1(NC(=O)COC(=O)c2cc(=O)[nH]c3ccccc23)CCCCC1 | -1 | -1 | 0 | -1 | -3 | . | .
O=[N+]([O-])c1ccc(F)cc1OCc1cccc(S(=O)(=O)N2CCOCC2)c1 | 0 | 82* | 0 | -5 | -13 | 5 | 8
CCOc1ccccc1NC(=O)COC(=O)CCOc1cc(C)ccc1C | 0 | 0 | 2 | -8 | 2 | . | .
CCN(CC)c1nc(N)c2c(N)nc(OC)cc2c1C#N | 8 | 81* | 21 | -4 | 52* | 2 | 2
O=S(=O)(c1ccc2nc(Nc3ccccc3)ccc2c1)N1CCCCC1 | -5 | 0 | 7 | 5 | 7 | . | .
COC(=O)c1sc(NC(=O)/C=C/c2ccc(C)cc2)nc1C | -1 | -6 | 16 | -4 | -3 | . | .
CCCCCOC(=O)c1c(N)n(CCOC)c2nc3ccccc3nc12 | 2 | -15 | 1 | 0 | 5 | . | .
Nc1ccccc1C(=O)NCCCN1CCN(c2cccc(Cl)c2)CC1 | 2 | 0 | -2 | -11 | 0 | . | .
COc1ccc2ccccc2c1C(O)c1nccn1C (stereo not drawn) | -20 | 62* | -1 | -14 | -19 | 0 | 2
CCC(CO)Oc1cc(NC(=O)c2ccccc2N)c2ncn(C(C)C)c2c1 (stereo not drawn) | -3 | -7 | -1 | 1 | 6 | . | .
CCOc1ccc2noc3c2c1C(=O)c1ccccc1-3 | -158 | + | -27 | -8 | -17 | 140* | 134*
CN(Cc1ccccc1)C(=O)COC(=O)c1cc(=O)c2ccccc2o1 | -1 | -2 | 0 | -1 | -19 | . | .
Cc1ccc(S(=O)(=O)c2c(N)n(CCCO)c3nc4ccccc4nc23)cc1 | -4 | 70* | 4 | 0 | 45* | 3 | 5
SMILES | STEP block | DNMT1 inh | LMPTP block | Scp1 inh | SUMO1 PPI mod | DNMT1 confirm | DNMT1 interf
CCCCCC(=O)N1C[C@@H](n2cc(C3CC3)nn2)[C@H](O)C[C@@H]1c1ccccc1 | 0 | 0 | 0 | . | 3 | . | .
Cc1ccc(NC(=O)Cn2c(O)c(N=NC(N)=O)c3ccccc32)cc1 | -3 | 1 | -1 | -8 | -29 | . | .
O=C(O)CCN1C(=O)/C(=C\c2ccc(OCc3ccccc3)c(OCc3ccccc3)c2)SC1=S | 7 | 98* | 14 | 16 | 24 | 22 | 1
O=C(O)c1cccc(-n2cccc2/C=C\[N+](=O)[O-])c1 | 8 | 62* | 1 | 43 | 11 | 7 | 5
Clc1ccc(Oc2ncnc3oc(-c4ccccc4)cc23)cc1 | 3 | 56* | 0 | -3 | 12 | 2 | 4
COc1ccc(CN(C)C(=O)C2CSC3(C)CCC(=O)N23)cc1OC (stereo not drawn) | -1 | 4 | -2 | 8 | -2 | . | .
CCCN(CCC)Cc1cc(=O)oc2ccc3ccccc3c12 | 5 | 7 | 2 | . | -6 | . | .
COc1ccc(NC(=O)CSc2nc3ccccc3c3nc4ccccc4n23)cc1 | 1 | 58* | 1 | 3 | -1 | 5 | -7
CC(=O)c1c(C)[nH]c(C(=O)CSc2ncnc3sc(-c4ccccc4)cc23)c1C | 1 | 53* | 1 | -4 | -1 | 0 | 1
Cc1nn(-c2ccccc2)c(C)c1/C=N/n1c(-c2ccc(Cl)cc2)n[nH]c1=S | 4 | 57* | 2 | -3 | -2 | 1 | 2
O=C(NCc1ccccc1F)C1CCCN1C(=O)Nc1ccc(Cl)cc1 (stereo not drawn) | -1 | 1 | -1 | -10 | 0 | . | .
Cc1ccccc1NC(=O)CN1CCN(Cc2ccccc2)CC1 | -4 | 79* | -1 | -4 | 6 | 1 | 5
CC(=O)Nc1ccc(OCc2cn(CC(=O)c3ccc(O)cc3)nn2)cc1 | 0 | 57* | 0 | . | 5 | 4 | -6
COc1ccccc1-n1c(SCC(=O)N2CCOCC2)nc2cccnc21 | -1 | 0 | 0 | 0 | 2 | . | .
O=C(OC1CCOC1=O)c1ccc(Cl)c(S(=O)(=O)N2CCCCC2)c1 (stereo not drawn) | 1 | 13 | -1 | 22 | 9 | . | .

Assay outcomes: PubChem, Sanford-Burnham Center for Chemical Genomics
